Assay results: ChEMBL document CHEMBL4673298, “Exploration of Structure-Activity Relationship of Aromatic Aldehydes Bearing Pyridinylmethoxy-Methyl Esters as Novel Antisickling Agents” (J Med Chem, 2020)
Active and inactive are the calls of the source. The rule behind the calls is not given here.

How the values were obtained:
Erythrocyte = test: Inhibition of sickling in sickle cell RBCs from blood isolated from patient with homozygous SS under hypoxic conditions incubated for 2 hrs; assay type: functional, tissue-based; details: Homo sapiens
Outline: (§1)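 SS blood, hematocrit 20%, preincubated under air with compound (0.5, 1, 2 mM) for 1 h at 37 °C, then 2 h hypoxia (2.5% O2/97.5% N2) at 37 °C. Aliquots are fixed in 2% glutaraldehyde without air exposure. Cell morphology is scored from bright-field images at 40×. Three biological replicates, mean ± SD.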

Homo sapiens [1] = organism: Homo sapiens; test: Binding affinity to Hemoglobin in normal human whole blood assessed as increase in Hb affinity for oxygen at 2 mM incubated for 24 hrs by oxygen equilibrium curve study; assay type: tissue-based
Outline: (§2)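 Normal human whole blood, hematocrit 30%, incubated with or without compound in DMSO (0.5, 1.0 or 2.0 mM; 2 mM for the time course) at 37 °C. The blood is tonometered about 7 min at 37 °C against gas with 0.804, 2.935 and 5.528% O2 (6, 20, 40 mmHg). sO2 and pO2 are read on a blood gas analyzer. ΔP50% is taken relative to no compound. Time course sampled at 1, 2, 4, 8, 12, 24 h.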

Red blood cell [2] = test: Binding affinity to Hemoglobin in sickle cell RBCs from blood isolated from patient with homozygous SS assessed as increase in hemoglobin modification under hypoxic conditions incubated for 2 hrs […]; assay type: tissue-based; details: Homo sapiens
Outline: (§3)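 SS blood, hematocrit 20%, incubated under air with compound (0.5, 1, 2 mM) at 37 °C for 1 h, then hypoxic (2.5% O2/97.5% N2) at 37 °C for 2 h. Cells are washed and hemolyzed. Lysate is run on weak cation-exchange HPLC to quantify Hb adduct (modified Hb). Three biological replicates, mean ± SD.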

Red blood cell [3] = test: Binding affinity to Hemoglobin in sickle cell RBCs from blood isolated from patient with homozygous SS assessed as increase in Hb affinity for oxygen under hypoxic conditions incubated for 2 hrs by oxygen equilibrium curve study; assay type: tissue-based; details: Homo sapiens
Outline: (§4)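 SS blood, hematocrit 20%, incubated under air with compound (0.5, 1, 2 mM) at 37 °C for 1 h, then hypoxic (2.5% O2/97.5% N2) at 37 °C for 2 h. Cells are washed in PBS and hemolyzed hypotonically. Lysate in 0.1 M potassium phosphate pH 7.0 is run by Hemox analysis for P50. ΔP50 is given as percent of DMSO control. Three biological replicates, mean ± SD.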

[4] = Inhibition of sickling in sickle cell RBCs from blood isolated from patient with homozygous SS at 2 mM under hypoxic conditions incubated for 2 hrs; assay type: functional; details: Homo sapiens, Erythrocyte; outline: as §1
[5] = Stability in human whole blood assessed as parent compound level at 0.5 mM incubated for 24 hrs by reversed-phase HPLC analysis; assay type: ADME, tissue-based; details: read-out: Stabilty
Outline: (§5)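 Normal whole blood, hematocrit 30%, incubated with or without compound at 0.5 or 1 mM at 37 °C. Aliquots taken at 0, 4, 8, 24 h are deproteinized with 0.1 M formic acid in acetonitrile at 60–65 °C for 30 min, centrifuged and filtered. Reversed-phase C18 HPLC uses a 0.1% formic acid water/acetonitrile gradient, detection at 261 nm. Parent and carboxylic acid analogue are quantified; the acid serves as reference.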

Mus musculus [6] = test: Induction of in-vivo hemoglobin-O2 affinity shifts in C57BL/6 mouse at 150 mg/kg, ip dosed as single administration measured after 3 to 6 hrs by oxygen equilibrium curve study; assay type: functional, organism-based; details: time 3-6 hrs, TDE = time-dependent effect
Outline: (§6)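 C57BL/6 mice (3 male, 3 female) receive a single intraperitoneal dose of 150 mg/kg. Blood is drawn by submandibular bleeding before dosing and at 1, 3 and 6 h, then hemolyzed. Hb modification and Hb-O2 affinity shift are measured; n = 6.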

[7] = Inhibition of sickling in sickle cell RBCs from blood isolated from patient with homozygous SS at 0.5 mM under hypoxic conditions incubated for 2 hrs; assay type: functional; details: Homo sapiens, Erythrocyte; outline: as §1
[8] = Induction of in-vivo hemoglobin-O2 affinity shifts in C57BL/6 mouse at 150 mg/kg, ip dosed as single administration measured after 6 hrs by oxygen equilibrium curve study; assay type: functional; outline: as §6
[9] = Stability in human whole blood assessed as parent compound level at 1 mM incubated for 24 hrs by reversed-phase HPLC analysis; assay type: ADME, tissue-based; details: read-out: Stabilty; outline: as §5
Homo sapiens [10] = organism: Homo sapiens; test: Binding affinity to Hemoglobin in normal human whole blood assessed as increase in Hb affinity for oxygen at 2 mM by oxygen equilibrium curve study; assay type: tissue-based; outline: as §2
Mus musculus [11] = test: Induction of in-vivo modification of intracellular hemoglobin in C57BL/6 mouse at 150 mg/kg, ip dosed as single administration measured after 1 to 6 hrs by cation-exchange HPLC analysis; assay type: functional, organism-based; details: time 1-6 hrs, TDE = time-dependent effect; outline: as §6
Homo sapiens [12] = organism: Homo sapiens; test: Binding affinity to Hemoglobin in normal human whole blood assessed as increase in Hb affinity for oxygen incubated for 1.5 hrs by oxygen equilibrium curve study; assay type: tissue-based; outline: as §2
[13] = Inhibition of sickling in sickle cell RBCs from blood isolated from patient with homozygous SS at 1 mM under hypoxic conditions incubated for 2 hrs; assay type: functional; details: Homo sapiens, Erythrocyte; outline: as §1
Red blood cell [14] = test: Binding affinity to Hemoglobin in sickle cell RBCs from blood isolated from patient with homozygous SS assessed as increase in Hb affinity shift for oxygen at 0.5 mM under hypoxic conditions incubated for 2 hrs by oxygen equilibrium curve study; assay type: tissue-based; details: Homo sapiens; outline: as §4
Red blood cell [15] = test: Binding affinity to Hemoglobin in sickle cell RBCs from blood isolated from patient with homozygous SS assessed as increase in hemoglobin modification at 1 mM under hypoxic conditions incubated for 2 hrs […]; assay type: tissue-based; details: Homo sapiens; outline: as §3
Red blood cell [16] = test: Binding affinity to Hemoglobin in sickle cell RBCs from blood isolated from patient with homozygous SS assessed as increase in Hb affinity shift for oxygen at 1 mM under hypoxic conditions incubated for 2 hrs by oxygen equilibrium curve study; assay type: tissue-based; details: Homo sapiens; outline: as §4
[17] = Drug metabolism in human whole blood assessed as carboxylic acid analogue formation at 0.5 to 1 mM incubated up to 24 hrs by reversed-phase HPLC analysis; assay type: ADME, tissue-based; details: 1000 µM, dose 0.5-1 mM; outline: as §5
[18] = Induction of in-vivo modification of intracellular hemoglobin in C57BL/6 mouse at 150 mg/kg, ip dosed as single administration measured after 6 hrs by cation-exchange HPLC analysis
Red blood cell [19] = test: Binding affinity to Hemoglobin in sickle cell RBCs from blood isolated from patient with homozygous SS assessed as increase in Hb affinity shift for oxygen at 2 mM under hypoxic conditions incubated for 2 hrs by oxygen equilibrium curve study; assay type: tissue-based; details: Homo sapiens; outline: as §4
Red blood cell [20] = test: Binding affinity to Hemoglobin in sickle cell RBCs from blood isolated from patient with homozygous SS assessed as increase in hemoglobin modification at 0.5 mM under hypoxic conditions incubated for 2 hrs […]; assay type: tissue-based; details: Homo sapiens; outline: as §3
Red blood cell [21] = test: Binding affinity to Hemoglobin in sickle cell RBCs from blood isolated from patient with homozygous SS assessed as increase in hemoglobin modification at 2 mM under hypoxic conditions incubated for 2 hrs […]; assay type: tissue-based; details: Homo sapiens; outline: as §3
Homo sapiens [22] = organism: Homo sapiens; test: Binding affinity to Hemoglobin in normal human whole blood assessed as increase in Hb affinity for oxygen at 2 mM incubated for 1 to 24 hrs by oxygen equilibrium curve study; assay type: tissue-based; details: time 1-24 hrs; outline: as §2

Structure (SMILES) | inhibition (Erythrocyte) | Activity (Red blood cell [2]) | Activity (Red blood cell [3]) | inhibition at 2000 µM [4] [%] | Activity (Mus musculus [6]) | inhibition at 500 µM [7] [%] | Activity [8] [%] | Activity (Mus musculus [11]) | Activity (Homo sapiens [12]) | inhibition at 1000 µM [13] [%] | Activity (Red blood cell [14]) [%] | Activity (Red blood cell [15]) [%] | Activity (Red blood cell [16]) [%] | Activity [18] [%] | Activity (Red blood cell [19]) [%] | Activity (Red blood cell [20]) [%] | Activity (Red blood cell [21]) [%] | Activity (Homo sapiens [10]; TDE = time-dependent effect) | other results
COC(=O)c1ccnc(COc2ccc(OC)cc2C=O)c1 | Dose-dependent effect | Dose-dependent effect | Dose-dependent effect | > 90 |  |  |  |  |  |  |  |  |  |  |  |  |  |  | Activity (Homo sapiens [1]): Active
COC(=O)c1cccc(COc2cccc(O)c2C=O)n1 | Dose-dependent effect | Dose-dependent effect | Dose-dependent effect | 93.2 | Tde | 7.6 | 5.5 | Tde | inactive | 54.2 | 5.4 | 81.1 | 29.2 | 9.6 | 48.6 | 29.2 | 100 |  | remaining at 24 h, 500 µM [5]: 89%; remaining at 24 h, 1000 µM [9]: 83%; Activity (Homo sapiens [10]): inactive; Drug metabolism [17]: Metabolite_Detected
COC(=O)c1ncccc1COc1ccc(OC)cc1C=O | Dose-dependent effect | Dose-dependent effect | Dose-dependent effect | 99.1 |  | 37.6 |  |  | inactive | 97.7 | 4.4 | 62.3 | 13.9 |  | 25.4 | 30.2 | 79.2 |  | Activity (Homo sapiens [10]): inactive
COC(=O)c1ccc(COc2ccc(OC)cc2C=O)cn1 | Dose-dependent effect | Dose-dependent effect | Dose-dependent effect | 96.5 |  | 29.1 |  |  | Dose-dependent effect | 81.6 | 9.9 | 64 | 19.5 |  | 32.3 | 36.1 | 81.3 | Tde | 
COc1ccc(OCc2cccc(CO)n2)c(C=O)c1 | Dose-dependent effect | Dose-dependent effect | Dose-dependent effect | > 90 | Tde | 26 | 1 | Tde |  | 47 |  | 60 |  | 1.5 |  |  | 80 |  | 
COc1cc(C=O)ccc1O |  |  |  |  |  |  |  |  |  |  |  |  |  |  |  |  |  |  | Activity (Homo sapiens [22]): 21%
COC(=O)c1cccnc1COc1ccc(OC)cc1C=O | Dose-dependent effect | Dose-dependent effect | Dose-dependent effect | 99 |  | 41.8 |  |  | Dose-dependent effect | 71.7 | 5.9 | 49.9 | 12.8 |  | 21.3 | 32.1 | 67.5 | Tde | 
COC(=O)c1cccnc1COc1cccc(O)c1C=O | Dose-dependent effect | Dose-dependent effect | Dose-dependent effect | 98.8 | Tde | 43.3 | 14.5 | Tde | Dose-dependent effect | 70.6 | 12.2 | 64.4 | 18.8 | 16.9 | 39.6 | 46 | 90.8 | Tde | remaining at 24 h, 500 µM [5]: 81%; remaining at 24 h, 1000 µM [9]: 78%; Drug metabolism [17]: Metabolite_Detected
